# In the library only some 4.9% were active in any assay of this set; here they are far more common.
# NPY1 pot ag: potentiators or agonists of human neuropeptide Y receptor Y1 | NPY-Y1 expressing cells, potentiator/agonist activation | activation, % at 3.6 µM | hit rate 0.37% among 220,000 | P25929; in the data active = activation above about 33%, passing the limit was not always enough;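 also: cells stimulated with NPY at EC10 then isoproterenol at EC100; 0% = low agonist plus stimulus and 100% = saturating agonist plus stimulus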
# NPY-Y2 antag: NPY-Y2 (human) receptor antagonism. inhibition, % at 2.7 µM. P49146. NPY-Y2 expressing cells, antagonist mode. hit rate 0.99% among 140,000; in the data active = inhibition above about 17%;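 also: 0% = vehicle with agonist challenge and 100% = reference antagonist with challenge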
# Target sequence (P49146 whole entry, looked up): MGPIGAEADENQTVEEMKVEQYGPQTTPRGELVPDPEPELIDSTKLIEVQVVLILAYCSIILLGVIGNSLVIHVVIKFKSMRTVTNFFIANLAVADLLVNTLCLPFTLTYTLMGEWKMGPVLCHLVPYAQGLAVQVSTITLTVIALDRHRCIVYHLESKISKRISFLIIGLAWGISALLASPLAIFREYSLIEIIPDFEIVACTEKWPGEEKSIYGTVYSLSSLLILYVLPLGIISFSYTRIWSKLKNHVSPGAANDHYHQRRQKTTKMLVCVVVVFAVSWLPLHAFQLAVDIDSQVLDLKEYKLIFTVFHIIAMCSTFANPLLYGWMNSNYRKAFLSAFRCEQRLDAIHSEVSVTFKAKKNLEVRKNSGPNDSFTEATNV
# WT yeast gro inh: growth inhibition of WT yeast, mitochondrial fusion screen; mitochondrial fusion phenotypic screen, WT strain; inhibition, % at 10 µM; hit rate 2.1% among 190,000; in the data active = inhibition above about 58%; tested in S. cerevisiae
# NPY-Y1 antag: antagonists of human neuropeptide Y receptor Y1. P25929. HEK293-CNG Y1 cells, membrane potential fluorescence; NPY at EC95, then isoproterenol. inhibition, % at 3.6 µM. hit rate 1% among 200,000;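 active = inhibition above the campaign mean inhibition of all tested compounds plus 3 SD, cut at about 20% in these data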;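 also: 0% = DMSO wells given NPY plus isoproterenol and 100% = isoproterenol alone without NPY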
#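 Test system: HEK293 cells co-expressing NPY Y1 receptor and cyclic-nucleotide gated channel; Also added: NPY (25 nM), isoproterenol (1 µM), Ro 20-1724 (25 µM); Compound dosing: one concentration, 3.6 µM, in 0.4% DMSO; Timing: dye 3 h, compound 60 min room temperature, stimulation 45 min; Technique: Membrane-potential fluorescent dye readout.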
# NPY2 pot ag: potentiates or activates human NPY-Y2 receptor. P49146. cells expressing NPY-Y2, potentiator/agonist read-out. activation, % at 3.6 µM. hit rate 0.45% among 220,000. AID 1359; in the data active = activation above about 27%;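 also: cells stimulated with NPY near EC25 plus isoproterenol at EC100; 0% = vehicle plus submaximal agonist and 100% = vehicle plus saturating agonist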
# RAM inhibit: yeast RAM network inhibition | S. cerevisiae dse1pr::URA3 reporter, 5-FOA growth OD615, 2 d; analog-sensitive cbk1-as2 kinase mutant strain | inhibition, % at 50 µM | hit rate 1.8% among 190,000;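 active = inhibition above a set limit, 3 SD over mean compound inhibition, cut at about 8.4% in these data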;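 also: 0% = DMSO-only wells with no growth and 100% = 10 µM 1-NA-PP1 full growth; inhibition rescues growth on 5-FOA so higher OD means more RAM inhibition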
# An asterisk follows results filed as active; · = no result shown.
SMILES,NPY1 pot ag,NPY-Y2 antag,WT yeast gro inh,NPY-Y1 antag,NPY2 pot ag,RAM inhibit
O=C(COc1ccc(S(=O)(=O)NCc2ccccc2)cc1)NCC1CCCO1 (configuration not stated),-1,2,11,5,-21,0
O=C(O)c1ccc(NC(=S)NC(=O)c2cccc(COc3ccccc3)c2)cc1,-15,·,91*,3,0,6
Cc1cc(N2CCC(C(=O)Nc3ccc(F)cc3)CC2)nc(-c2ccccc2)n1,-16,3,-15,-3,7,1
CCCCC1=NN(C(=O)c2cccnc2)C(O)(C(F)(F)F)C1 (configuration not stated),1,·,·,·,-4,·
NS(=O)(=O)c1ccc2nc(NC(=O)c3ccncc3)sc2c1,-10,·,-2,-7,4,2
O=C(NCCN1CCOCC1)c1cc2ccccc2o1,10,1,-3,-1,5,0
CN(C)S(=O)(=O)c1ccc(C(=O)OCC(=O)c2ccc(OC(F)F)cc2OC(F)F)cc1,-1,1,7,2,5,11*
Cc1ccccc1OCC(=O)Nc1ccc2c(c1)Cc1ccccc1-2,-29,19*,10,32*,-12,4
O=C(CN1CCCC1)Nc1ccccc1Sc1ccccc1,-4,·,14,0,-9,1
CCOC(=O)C1=C(CN2CCN(CCC#N)CC2)NC(=O)NC1c1ccc2c(c1)OCO2 (configuration not stated),0,·,-22,-4,9,1
COc1ccc(Nc2nc(C(=O)N3CCc4ccccc4C3)cs2)cc1,5,·,75*,8,7,2
Clc1ccc(-c2nnc(-c3ccccc3)c(N3CCSCC3)n2)cc1,-28,4,65*,13,-22,6
COc1ccc(Cl)cc1C(=O)CSc1nnnn1C1CCCCC1,-6,6,72*,7,-13,8
Cc1ccc(-c2csc3nc4c5ccccc5c(NCCCN5CCOCC5)nn4c(=O)c23)cc1,-5,·,75*,-6,7,-1
Cc1cccc(Nc2nc(N)c([N+](=O)[O-])c(N3CC(C)CC(C)C3)n2)c1 (configuration not stated),36,0,96*,-6,12,6
O=C1NC(=O)/C(=C/c2cccc([N+](=O)[O-])c2)N1,6,·,·,·,-3,·
C/C(=N\NS(=O)(=O)c1ccc(Cl)c([N+](=O)[O-])c1)c1ccc(C)o1,-7,0,34,-3,-11,-1
CC(=O)c1ccc(NC(=O)Nc2cccc(Cl)c2)cc1,18,-1,72*,-7,11,-1
CC(=O)c1c(O)c2ccccc2n(C(C)C)c1=O,-5,·,-6,4,-10,0
Cc1nc2ccccc2c(=O)n1NC(=O)c1ccccc1Cl,-13,2,74*,-2,-8,0
Cc1nc([N+](=O)[O-])c(N2CCOCC2)n1Cc1ccccc1,5,·,·,·,-24,·
CCOC(=O)C(CC(C)C)CP(=O)(O)CNC(=O)OCc1ccccc1 (configuration not stated),-6,4,-4,3,-15,2
Cc1ccc(CN2CCN(/N=C/c3ccc(Cl)c([N+](=O)[O-])c3)CC2)cc1,-23,·,64*,13,-12,0
Cc1ccc(C)c(-n2nnnc2SCC(=O)NNC(=O)c2ccco2)c1,-26,·,0,3,-6,1
CN(c1ccccc1)c1nc(-n2ccnc2)nc(-n2ccnc2)n1,2,0,36,5,-7,0
SMILES,NPY1 pot ag,NPY-Y2 antag,WT yeast gro inh,NPY-Y1 antag,NPY2 pot ag,RAM inhibit
O=C(COC(=O)c1cc(-c2ccccc2)nc2ccccc12)Nc1ccc2c(c1)OCO2,-4,1,-11,0,-11,4
Cc1cc(N2C(=O)C=CC2=O)c([N+](=O)[O-])cc1C,-10,4,62*,1,-6,-1
O=[N+]([O-])c1cc(S(=O)(=O)N2CCCC2)ccc1N/N=C/c1cccnc1,2,2,-11,-2,13,0
CCOC(=O)c1cc(CC)sc1NC(=O)C1CC1,-11,4,3,0,-5,-2
O=C(Nc1nnc(SCc2ccccc2Cl)s1)C1COc2ccccc2O1 (configuration not stated),-3,3,60*,2,-10,1
O=C(/C=C/c1cccc([N+](=O)[O-])c1)n1cnc2ccccc21,10,·,36,0,-5,6
CCN1CCN(C(=O)c2cnn3c(C(F)F)cc(-c4ccc(C)cc4)nc23)CC1,-49,7,-2,18,-32,-1
CC(CC(=O)Nc1ccc(Cl)c([N+](=O)[O-])c1)c1ccccc1 (configuration not stated),-5,9,80*,0,-7,1
COCCN1CCN(c2cc(-c3ccccc3)nc3cc(-c4cccc(F)c4)nn23)CC1,-7,3,77*,0,6,0
CC1(C)Cc2ccccc2-c2nnc(SCC(=O)N3CCN(c4ccccc4)CC3)n21,28,5,61*,3,11,1
Oc1c(Br)cc(Br)cc1CNc1ccc(F)cc1,4,·,83*,-1,7,0
CC1CCc2nc(NC(=O)C3CC3)sc2C1 (configuration not stated),-39,1,16,-2,12,0
O=C(O)c1ccccc1C(=O)Nc1ccccc1,10,2,-9,-1,13,0
CCOC(=O)N1CCN(C(=O)C2CC(c3cc(OC)ccc3OC)=NO2)CC1 (configuration not stated),12,3,-10,1,-14,1
Cc1ccc2c(c1)C(=O)c1c(C(=O)O)cccc1-2,9,·,-9,4,6,-1
CN(C)S(=O)(=O)c1cccc(NC(=O)COC(=O)/C=C/c2ccc3c(c2)OCO3)c1,-10,·,-13,3,-19,5
N/C(=N\NC(=O)c1sccc1OCc1ccc(Cl)cc1Cl)c1ccccn1,-33,·,38,11,-11,8.7*
CCCCNC(=S)Nc1ccc(C(F)(F)F)cc1,5,·,34,-5,3,-1
CC(C)NC(=O)c1ccc(-n2nc(C(F)(F)F)c3c2CCCC3)cc1,11,0,-9,-1,9,3
CSc1nc(Sc2ccccc2Cl)c2ccccc2n1,-58,9,68*,10,-24,3
COc1cccc(/C=C/C(=C2/C(=O)N(c3ccccc3)N=C2C)c2ccc(Br)cc2)c1OC,8,0,6,10,14,8.7*
COc1ccc(C(=O)/C(C#N)=N/Nc2ccc([N+](=O)[O-])cc2)cc1,30,·,65*,-5,8,2
